How the values were obtained:
wtBcr-Abl-Ba/F3 = assay: Antiproliferative activity on wtBcr-Abl-Ba/F3; format: cell-based, murine; details: for cellular Bcr-Abl inhibitory activity (in words): wild-type Bcr-Abl
parental Ba/F3 = assay: Cytotoxicity on parental Ba/F3 cells; format: cell-based, murine; details: Mus musculus, BaF3, read-out: cellular EC50 Wt-Ba/F3
Method in brief: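 Untransfected IL-3-dependent Ba/F3 cells were grown in RPMI 1640 with 10% FBS, 1% L-glutamine and 10% WEHI-conditioned medium as the IL-3 source, at 37 °C under 5% CO2. Cells were exposed to test compound for 48 h, and viability was measured by CellTiter-Glo luminescence.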

T315I Bcr-Abl [1] = assay: Antiproliferative activity on T315I Bcr-Abl mutant Ba/F3 cells; format: cell-based, murine; details: for EC50: Mus musculus, BaF3, read-out: cellular EC50 T315I
Method in brief: (§1)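 IL-3-dependent murine Ba/F3 cells were transfected with a pEYK vector carrying p210 Bcr-Abl with the point mutation. Cells were grown in RPMI 1640 with 10% FBS, 1% L-glutamine and 25 μg/mL zeocin at 37 °C under 5% CO2. Test compound was applied for 48 h, and proliferation was read by CellTiter-Glo luminescence.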

E505K Bcr-Abl = assay: Antiproliferative activity on E505K Bcr-Abl mutant Ba/F3 cells; format: cell-based, murine; details: Mus musculus, BaF3, read-out: cellular EC50 E505K
Method in brief: as §1

T315I Bcr-Abl [2] = details: cited from earlier work
Y253H Bcr-Abl = details: background statement, ref not given; cited from earlier work
[3] = system: panel of 80 diverse kinases; details: cited from earlier work
E255V Bcr-Abl = details: background statement, ref not given; cited from earlier work
[4] = system: 40 other tyrosine kinases; details: cited from earlier work

With CN(c1ccc(OC(F)(F)F)cc1)c1cc(-c2ccncc2)ncn1 [9g] the “cellular Bcr-Abl inhibitory activity (in words)” value (wtBcr-Abl-Ba/F3) was “complete loss of cellular activity”.
For COc1ccc(Nc2cc(NCCN3CCOCC3)ncn2)cc1 [8b], the “cellular Bcr-Abl inhibitory activity (in words)” value (wtBcr-Abl-Ba/F3) was “complete loss of activity”.
With Fc1ccc(Nc2cc(-c3ccncc3)ncn2)cc1 [9h] the “cellular Bcr-Abl inhibitory activity (in words)” value (wtBcr-Abl-Ba/F3) was “complete loss in activity”.
For CN(c1ccc(OC(F)(F)F)cc1)c1cc(NCCN2CCOCC2)ncn1 [8a], the “cellular Bcr-Abl inhibitory activity (in words)” value (wtBcr-Abl-Ba/F3) was “complete loss of cellular activity”.
In the case of FC(F)(F)Oc1ccc(Oc2cc(NCCN3CCOCC3)ncn2)cc1 [8d], the “cellular Bcr-Abl inhibitory activity (in words)” value (wtBcr-Abl-Ba/F3) is reported as “complete loss of cellular activity”.
For FC(F)(F)Oc1ccc(Nc2ccc(NCCN3CCOCC3)nn2)cc1 [9f], the “cellular Bcr-Abl inhibitory activity (in words)” value (wtBcr-Abl-Ba/F3) was “inactive”.
For CS(=O)(=O)Nc1ccc(-c2cc(Nc3ccc(OC(F)(F)F)cc3)ncn2)cc1 [5h], the EC50 (parental Ba/F3) was > 10 µM, the EC50 (T315I Bcr-Abl [1]) was > 10 µM and the EC50 (E505K Bcr-Abl) was > 10 µM.
In the case of FC(F)(F)Oc1ccc(Nc2cncc(NCCN3CCOCC3)n2)cc1 [9e], the “cellular Bcr-Abl inhibitory activity (in words)” value (wtBcr-Abl-Ba/F3) is reported as “inactive”.
With NC(=O)c1ccccc1-c1cc(Nc2ccc(OC(F)(F)F)cc2)ncn1 [5b] the “cellular Bcr-Abl inhibitory activity (in words)” value (wtBcr-Abl-Ba/F3) was “inactive”.
In the case of FC(F)(F)Oc1ccc(Nc2ccnc(NCCN3CCOCC3)n2)cc1 [9d], the “cellular Bcr-Abl inhibitory activity (in words)” value (wtBcr-Abl-Ba/F3) is reported as “inactive”.
In the case of O=C(NCCO)c1cccc(-c2cc(Nc3ccc(OC(F)(F)F)cc3)ncn2)c1 [compound 2, N-(2-Hydroxyethyl)-3-(6-(4-(trifluoromethoxy)phenylamino)pyrimidin-4-yl)benzamide], the “synergy with nilotinib on proliferation of T315I Bcr-Abl (in words)” value (T315I Bcr-Abl [2]) is given as “capable of synergizing”.
In the case of FC(F)(F)Oc1ccc(Nc2ncnc(NCCN3CCOCC3)n2)cc1 [9l, N2-(2-morpholinoethyl)-N4-(4-(trifluoromethoxy)phenyl)-1,3,5-triazine-2,4-diamine], the “cellular Bcr-Abl inhibitory activity (in words)” value (wtBcr-Abl-Ba/F3) is reported as “inactive”.
With FC(F)(F)Oc1ccc(CNc2cc(NCCN3CCOCC3)ncn2)cc1 [8g] the “cellular Bcr-Abl inhibitory activity (in words)” value (wtBcr-Abl-Ba/F3) was “completely inactive”.
With FC(F)(F)Oc1ccc(-c2cc(NCCN3CCOCC3)ncn2)cc1 [8e] the “cellular Bcr-Abl inhibitory activity (in words)” value (wtBcr-Abl-Ba/F3) was “complete loss of cellular activity”.
In the case of NC(=O)c1cccc(-c2cc(Nc3ccc(OC(F)(F)F)cc3)ncn2)c1 [compound 1], the “activity on Y253H mutant (in words)” value (Y253H Bcr-Abl) is listed as “active”, the “activity on T315I gatekeeper mutant (in words)” value (T315I Bcr-Abl [1]) is listed as “inactive” and the “inhibition of biochemical activity of a panel of 80 diverse kinases (in words)” value [3] is listed as “did not inhibit”. For the same molecule, the “activity on E255V mutant (in words)” value (E255V Bcr-Abl) was “active”, the “cellular Bcr-Abl inhibitory activity (in words)” value (wtBcr-Abl-Ba/F3) was “active” and the “inhibition of 40 other tyrosine kinases in cellular assays (in words)” value [4] was “did not inhibit”.
With CN1CCN(C(=O)c2cc3c(Nc4ccc(OC(F)(F)F)cc4)ncnc3s2)CC1 [14d] the EC50 (parental Ba/F3) was > 10 µM, the EC50 (T315I Bcr-Abl [1]) was > 10 µM and the EC50 (E505K Bcr-Abl) was > 10 µM. For the same molecule, the “fold more potent than 14c” value (wtBcr-Abl-Ba/F3; cellular Bcr-Abl EC50, versus compound lacking N-methylation (14c)) was “approximately 10 fold”.
In the case of Cc1cn(-c2cc(NC(=O)c3ccc(C)c(Nc4nccc(-c5cccnc5)n4)c3)cc(C(F)(F)F)c2)cn1 [nilotinib, reference compound], the EC50 (wtBcr-Abl-Ba/F3; Mus musculus, read-out: wt Bcr-Abl-Ba/F3 EC50) is reported as 0.04 µM.
With FC(F)(F)c1ccc(Nc2cc(-c3ccncc3)ncn2)cc1 [9j] the “cellular Bcr-Abl inhibitory activity (in words)” value (wtBcr-Abl-Ba/F3) was “retained some activity”.

Reference: paper PMC2951064 (Journal of Medicinal Chemistry, 2010)
